From PubChem
Sampled rows, rich in hits. Any-hit rate of the full collection: about 2%.
Scp1 inh – blocks human Scp-1 phosphatase activity | inhibition, % at 20 µM | 340,000 compounds, 0.88% hits | Recombinant Scp1, phosphopeptide, malachite green phosphate absorbance;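 active = inhibition above about 50% at 20 µM, limit read from the data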;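 also: plate controls were DMSO wells with enzyme for no effect and wells lacking enzyme for full effect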
Target sequence (Q9GZU7 76-261 limits assumed): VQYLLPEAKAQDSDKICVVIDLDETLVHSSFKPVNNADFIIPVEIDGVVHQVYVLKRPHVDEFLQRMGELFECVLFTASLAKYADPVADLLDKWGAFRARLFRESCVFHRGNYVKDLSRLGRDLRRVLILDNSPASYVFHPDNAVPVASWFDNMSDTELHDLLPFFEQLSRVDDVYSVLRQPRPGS
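Times: enzyme reaction 45 min at room temperature, colour 5 min, stabilisation 30 min. Material: SCP-1 catalytic fragment, aa 76-261. Medium: Acidic Tris acetate buffer with magnesium and detergent. Signal: colorimetric free-phosphate detection, absorbance 630 nm. Read-out basis: % inhibition of SCP-1 phosphate liberation. Reagent: Phosphorylated 17-residue peptide substrate.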
LMPTP inh – blocks human LMPTP phosphatase | recombinant LMPTP-A, OMFP fluorogenic substrate, fluorescence intensity | inhibition, % at 20 µM | 360,000 compounds, 0.22% hits | AID 651560;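 active = compounds that cut the enzyme signal by at least half of the control window in the single-dose screen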;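 also: plate controls were DMSO wells with enzyme plus substrate for no effect and substrate without enzyme for full effect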
Target sequence (P24666 whole entry, looked up): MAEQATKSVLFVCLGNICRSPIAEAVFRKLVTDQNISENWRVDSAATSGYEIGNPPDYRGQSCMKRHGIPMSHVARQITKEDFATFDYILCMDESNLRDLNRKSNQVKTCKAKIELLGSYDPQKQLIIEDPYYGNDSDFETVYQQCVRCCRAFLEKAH
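Test system: LMPTP-A, protein tyrosine phosphatase of low molecular weight; Input: 0.625 nM enzyme; Incubation: 50 min dark incubation at room temperature; Signal: endpoint fluorescence intensity from OMFP dephosphorylation; Read-out basis: % inhibition versus control wells.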
DNMT1 block – DNMT1 (human) enzyme inhibition. P26358. DNMT1 molecular beacon, Hinp1I cleavage, fluorescence. inhibition (reported as % activation of signal), % at 10 µM. 360,000 compounds, 0.83% hits. AID 588458; in the data active = inhibition above about 50%
Rpn11 block – inhibitors of human proteasome Rpn11; O00487; human 26S proteasome, Ub4-pepOG fluorescence polarization; 20S core pre-blocked with epoxomicin; inhibition, % at 20 µM; 360,000 compounds, 0.59% hits; AID 588493;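 active = inhibition at 20 µM, scaled to each plate's controls, above about 33%, limit read from the data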
Target sequence (O00487 whole entry, looked up): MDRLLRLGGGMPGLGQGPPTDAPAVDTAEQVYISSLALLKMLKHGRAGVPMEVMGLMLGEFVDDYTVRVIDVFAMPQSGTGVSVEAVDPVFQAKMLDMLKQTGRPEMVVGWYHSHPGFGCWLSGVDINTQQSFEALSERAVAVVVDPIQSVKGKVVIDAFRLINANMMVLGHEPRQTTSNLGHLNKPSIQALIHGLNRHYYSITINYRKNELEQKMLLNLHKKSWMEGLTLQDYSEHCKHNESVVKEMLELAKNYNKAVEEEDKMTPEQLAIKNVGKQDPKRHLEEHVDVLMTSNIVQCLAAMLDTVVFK
STEP block – STEP (human) phosphatase inhibition; recombinant STEP, OMFP fluorogenic substrate, fluorescence; inhibition, % at 20 µM; 360,000 compounds, 0.25% hits; AID 588621;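 active = inhibition at 20 µM, scaled per plate between control wells, above about 37%, limit read from the data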;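 also: 0% = DMSO with enzyme and substrate and 100% = substrate only without enzyme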
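System: isolated STEP enzyme; schedule: 20 min enzyme reaction at room temperature, protected from light; medium: Bis-Tris buffer pH 6.0, 2.5 mM DTT, 0.005% Tween 20; signal: fluorescence, 480/540 nm; dosing: single compound dose of 20 µM, 1% DMSO final; also added: OMFP substrate, 25 µM final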
DNMT1 inh conf – DNMT1 inhibition confirmation, single concentration; shares compounds with DNMT1 block; 2,300 compounds, 8% hits; DNMT1 molecular beacon HinP1I cleavage, fluorescence; inhibition, % at 10 µM;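 active = average inhibition of at least 30% in the single-concentration confirmation test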
Beacon interf – beacon fluorescence artifact counter-screen | shares compounds with DNMT1 block | DNMT1 molecular beacon spectral interference counterscreen, fluorescence 485/520 | activation (fluorescence interference), % at 10 µM | 2,300 compounds, 1% hits | AID 602387;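 active = activation of at least 30% at 10 µM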;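 also: DNMT1 catalytic domain with a HinP1I cleavage step and a FAM/dabcyl DNA beacon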
An asterisk follows results filed as active; nt = not tested or not shown.

SMILES | Scp1 inh | LMPTP inh | DNMT1 block | Rpn11 block | STEP block | DNMT1 inh conf | Beacon interf
Cc1cc2nc(CN(C)C(=O)C3CCC(=O)N(C4CCCC4)C3)[nH]c2cc1C (stereo unspecified) | nt | 35.0 | 73.1* | 18.4 | -0.5 | 0.4 | 4.4
Cc1noc(C)c1CCC(=O)N1CCCC(N2CCN(c3ccc(F)cc3)CC2)C1 (stereo unspecified) | 1.0 | -1.3 | 86.0* | -5.5 | 1.2 | 3.4 | 6.2
CN(C)c1ccc2cc(S(=O)(=O)O)cc(O)c2c1 | 67.3* | 12.8 | 63.0* | -7.0 | 11.3 | 4.6 | -0.9
Cc1cc(SCCC(=O)O)nc2c(C)cccc12 | -12.1 | -1.4 | 2.6 | 1.3 | 2.0 | nt | nt
CN(Cc1ccc2c(c1)CCCN2C)C(=O)[C@H]1O[C@@H](n2ccc(=O)[nH]c2=O)[C@H](O)[C@@H]1O | nt | -0.6 | 1.6 | -43.6 | -3.9 | nt | nt
COc1cc(/C=C2\SC(N)=NC2=O)cc(Br)c1O | 3.6 | -17.1 | 3.4 | nt | -0.6 | nt | nt
O=C(N/N=C/c1cc([N+](=O)[O-])ccc1O)c1ccc(COc2ccc3c(c2)CCC3)o1 | 80.8* | 68.7* | 72.0* | 17.8 | 90.3* | 20.8 | -0.3
Cc1ccc2nc(/C(C#N)=C\c3cc(C)n(-c4cccc([N+](=O)[O-])c4)c3C)[nH]c2c1 | 12.1 | 2.5 | -5.4 | -6.1 | 5.2 | nt | nt
C=CCn1c(=O)c2c(nc3n2CC(C)CN3Cc2ccccc2)n(C)c1=O (stereo unspecified) | -6.8 | 0.1 | -2.6 | -3.1 | 0.1 | nt | nt
CSc1ccc(/C=C(/NC(=O)c2ccc(C)cc2)C(=O)Nc2cccc(C)c2)cc1 | -2.7 | 0.0 | 54.7* | 0.8 | 1.3 | 0.1 | 2.4
O=C(Nc1ccc(Cl)cn1)c1cc2c(s1)-c1ccccc1OC2 | -7.4 | 0.0 | 55.8* | 7.3 | -1.5 | 0.0 | 0.3
O=C(COC(=O)Cc1ccsc1)Nc1ccc(Cl)c(S(=O)(=O)N2CCOCC2)c1 | -4.9 | -0.4 | 77.4* | 6.2 | -2.3 | 1.0 | 3.2
COC(=O)CCCn1cc(CN2CC(N3CCN(Cc4cccc(C)c4)CC3)CS2(=O)=O)nn1 (stereo unspecified) | nt | 0.3 | nt | nt | nt | nt | nt
Cc1ccc(NC(=O)COC(=O)c2cc(C)nc3ccccc23)c([N+](=O)[O-])c1 | -1.2 | -0.9 | 63.8* | 9.1 | -0.1 | 0.0 | 1.9
CCN(CC)CCCCN1c2ccccc2Sc2ccccc21 | -1.6 | 0.0 | -0.9 | -23.8 | -0.1 | nt | nt
O=C(Cc1ccc(F)cc1)N/N=C/c1ccccn1 | -4.0 | -1.7 | 65.7* | -7.2 | 1.5 | 0.8 | -0.9
O=C(Nc1cccc(S(=O)(=O)N2CCOCC2)c1)C1CCN(S(=O)(=O)c2ccccc2)CC1 | -9.7 | -1.2 | 2.5 | -2.5 | -1.1 | nt | nt
Cc1ccc2nc(/C(C#N)=C\c3ccc(Oc4ccc([N+](=O)[O-])cn4)cc3)[nH]c2c1 | 10.6 | 0.2 | 53.8* | 34.4 | 0.8 | 6.2 | 2.6
Cc1ccccc1NC(=S)NCC1CCC(CNC(=S)Nc2ccccc2C)CC1 (stereo unspecified) | -4.3 | 0.5 | -0.3 | -3.6 | 1.4 | nt | nt
Cc1c(C(N)=O)sc2ncn(CC(=O)OC(C)C)c(=O)c12 | -4.8 | -1.1 | 78.1* | 4.9 | -3.5 | 2.0 | 5.6
CC(=O)Nc1cccc(-c2ccnc3c2CC(C)(C(=O)Nc2ccc(C(C)C)cc2)O3)c1 (stereo unspecified) | nt | 2.2 | -8.4 | 9.5 | -3.1 | nt | nt
COc1ccc(NC(=O)CC2Nc3cc(C)c(C)cc3NC2=O)c([N+](=O)[O-])c1 (stereo unspecified) | 4.5 | 3.3 | 58.9* | -0.9 | 3.9 | 1.1 | 2.5
O=C1c2ccccc2CSc2c(O)cccc21 | -14.9 | 1.3 | 1.6 | -10.8 | 2.0 | nt | nt
O=C(COC(=O)c1cc(-c2ccco2)nc2ccccc12)NCc1ccccc1 | -2.2 | 5.0 | 26.1 | -14.0 | -1.7 | nt | nt
Cc1ccc(-n2nc3ccc(NC(=O)c4cccc([N+](=O)[O-])c4C)cc3n2)cc1 | -1.2 | 2.4 | 62.8* | -2.7 | 0.6 | 3.6 | 2.8
SMILES | Scp1 inh | LMPTP inh | DNMT1 block | Rpn11 block | STEP block | DNMT1 inh conf | Beacon interf
O=[N+]([O-])c1ccc(F)cc1OCc1cccc(S(=O)(=O)N2CCOCC2)c1 | -4.9 | -0.1 | 81.7* | 5.3 | -0.3 | 5.4 | 7.6
CC(C)Sc1nc2sc3c(c2c2nnc(SCC(=O)NCc4ccco4)n12)CCCC3 | 34.7 | 8.3 | 65.4* | 20.7 | 2.6 | 3.3 | 1.2
COc1ccc(C(=O)CSc2nnc(CNC(=O)c3ccco3)n2C)cc1 | -3.9 | -2.2 | -0.3 | 0.4 | -1.0 | nt | nt
Cc1nc2c(c(=O)n1CCC1=CCCCC1)c1nc3ccccc3nc1n2/N=C/c1ccccc1 | 2.9 | 2.8 | 13.3 | 16.9 | 3.8 | nt | nt
O=C(O)COn1c(-c2ccccc2)nc2ccc([N+](=O)[O-])cc21 | 81.0* | 27.5 | 66.3* | -25.6 | 16.7 | 1.6 | -0.9
COc1ccccc1N(C(=O)c1ccco1)C(C(=O)NC1CCCC1)c1ccc(N2CCOCC2)cc1 (stereo unspecified) | -7.1 | -0.6 | 2.8 | -3.0 | -3.4 | nt | nt
COc1ccc(N2CCN(S(=O)(=O)c3ccc(-c4cnc(C5CC5)o4)cc3)CC2)cc1 | 14.2 | 3.4 | 74.1* | -9.5 | 7.6 | 4.2 | 4.2
CCCCn1nc(CC(=O)O)c2ccccc2c1=O | 0.5 | 0.5 | 9.0 | -5.1 | -9.3 | nt | nt
COc1ccc2c(c1OC)C(=O)N1c3ccccc3N=C(c3ccc([N+](=O)[O-])cc3)CC21 (stereo unspecified) | -4.4 | -0.1 | 62.4* | 4.3 | 0.2 | -0.4 | -2.1
COc1ccc2[nH]cc(CCNC(=O)Cc3c(F)cccc3Cl)c2c1 | -8.1 | 0.7 | 71.9* | -2.0 | 1.6 | 3.2 | 8.1
CCOC(=O)C1=CCN(S(=O)(=O)c2ccccc2Br)C1c1cccc(C)c1 (stereo unspecified) | nt | 0.8 | -3.6 | 7.9 | -0.3 | nt | nt
Cc1cc2cc(CNS(=O)(=O)c3ccc4ccccc4c3)ccc2n1C | -3.9 | 9.0 | 53.6* | -6.1 | 1.9 | 3.9 | 1.3
CC1CCCCN1S(=O)(=O)c1ccc(S(=O)(=O)N2CCN(c3ccc(F)cc3)CC2)cc1 (stereo unspecified) | -4.0 | -3.4 | 52.5* | -8.0 | 0.6 | 3.1 | 3.2
CCNC(=O)C1(C)CCCN(C(=O)c2cc(C)n(C(C)(C)C)n2)C1 (stereo unspecified) | nt | -0.8 | 1.8 | 4.1 | -1.8 | nt | nt
COc1ccc(-c2cc3ccccc3oc2=O)cc1NC(=O)c1ccc(Br)o1 | 1.1 | 15.6 | 85.2* | 3.2 | 4.6 | 1.8 | -4.5
O=C(CC1CCC1)NC(c1ccccc1)c1ccccc1 | -9.1 | -1.1 | -2.7 | 0.8 | -3.2 | nt | nt
O=C(Nc1ccc2oc(-c3cccc4ccccc34)nc2c1)c1ncn[nH]1 | -2.2 | -0.1 | 66.5* | 5.8 | 4.9 | 2.6 | -1.7
CCOc1ccc(C(=O)Nc2cc(-c3nc4ccccc4[nH]3)ccc2C)cc1[N+](=O)[O-] | 0.8 | 1.9 | -16.6 | -4.1 | 3.0 | nt | nt
COc1cc(C(=O)c2nccc3cc(OC)c(OC)cc23)c([N+](=O)[O-])cc1OC | -7.1 | 3.0 | 58.3* | -8.6 | 2.9 | -0.1 | -1.7
